Measurements from ChEMBL document CHEMBL3792365, “Dioxol and dihydrodioxin analogs of 2- and 3-phenylacetonitriles as potent anti-cancer agents with nanomolar activity against a variety of human cancer cells” (2016).

Assays:
Assay type in all cases: functional
[1] = test system: CCRF-CEM; assay: Growth inhibition of human CCRF-CEM cells after 48 hrs by sulforhodamine B assay
In short: (§1)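 Five-dose testing against a 60-line human tumor cell panel. GI50 is the drug concentration giving a 50% reduction in net protein increase relative to untreated control cells.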

[2] = Growth inhibition of human HL-60(TB) cells after 48 hrs by sulforhodamine B assay; settings: HL-60, 48 h
In short: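 Five-dose study across the 60-cell human tumour panel. GI50 is the drug concentration giving a 50% reduction in net protein increase relative to control cells.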

[3] = Growth inhibition of human MOLT4 cells after 48 hrs by sulforhodamine B assay; settings: MOLT-4, 48 h
In short: (§2)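 Five-dose concentration series run across a panel of 60 human tumour cell lines. GI50 is taken as the drug concentration giving a 50% reduction in net protein increase relative to untreated control cells.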

[4] = Growth inhibition of human RPMI8226 cells after 48 hrs by sulforhodamine B assay; settings: RPMI-8226, 48 h; in short: as §2
[5] = test system: SR; assay: Growth inhibition of human SR cells after 48 hrs by sulforhodamine B assay; in short: as §2
[6] = test system: A549; assay: Growth inhibition of human A549/ATCC cells after 48 hrs by sulforhodamine B assay; settings: A549, 48 h; in short: as §1
[7] = Growth inhibition of human HOP62 cells after 48 hrs by sulforhodamine B assay; settings: HOP-62, 48 h; in short: as §1
[8] = Growth inhibition of human HOP92 cells after 48 hrs by sulforhodamine B assay; settings: HOP-92, 48 h; in short: as §1
[9] = test system: NCI-H23; assay: Growth inhibition of human NCI-H23 cells after 48 hrs by sulforhodamine B assay; settings: NCI-H23, 48 h; in short: as §2
[10] = test system: NCI-H522; assay: Growth inhibition of human NCI-H522 cells after 48 hrs by sulforhodamine B assay; settings: NCI-H522, 48 h; in short: as §2
[11] = Growth inhibition of human COLO205 cells after 48 hrs by sulforhodamine B assay; settings: COLO 205, 48 h; in short: as §1
[12] = Growth inhibition of human HCC2998 cells after 48 hrs by sulforhodamine B assay; settings: HCC 2998, 48 h; in short: as §1
[13] = Growth inhibition of human HCT116 cells after 48 hrs by sulforhodamine B assay; settings: HCT-116, 48 h; in short: as §1
[14] = Growth inhibition of human HCT15 cells after 48 hrs by sulforhodamine B assay; settings: HCT-15, 48 h; in short: as §1
[15] = test system: HT-29; assay: Growth inhibition of human HT-29 cells after 48 hrs by sulforhodamine B assay; settings: HT-29, 48 h; in short: as §1
[16] = test system: KM12; assay: Growth inhibition of human KM12 cells after 48 hrs by sulforhodamine B assay; settings: KM12, 48 h; in short: as §1
[17] = Growth inhibition of human SW620 cells after 48 hrs by sulforhodamine B assay; settings: SW-620, 48 h; in short: as §2
[18] = Growth inhibition of human SF268 cells after 48 hrs by sulforhodamine B assay; settings: SF-268, 48 h; in short: as §2
[19] = Growth inhibition of human SF295 cells after 48 hrs by sulforhodamine B assay; settings: SF-295, 48 h; in short: as §2
[20] = Growth inhibition of human SF539 cells after 48 hrs by sulforhodamine B assay; settings: SF-539, 48 h; in short: as §2
[21] = Growth inhibition of human SNB19 cells after 48 hrs by sulforhodamine B assay; settings: SNB-19, 48 h; in short: as §2
[22] = Growth inhibition of human SNB75 cells after 48 hrs by sulforhodamine B assay; settings: SNB-75, 48 h; in short: as §2
[23] = test system: U-251; assay: Growth inhibition of human U251 cells after 48 hrs by sulforhodamine B assay; settings: U-251, 48 h; in short: as §2
[24] = Growth inhibition of human LOXIMVI cells after 48 hrs by sulforhodamine B assay; settings: LOX IMVI; in short: as §1
[25] = test system: M14; assay: Growth inhibition of human M14 cells after 48 hrs by sulforhodamine B assay; settings: M14, 48 h; in short: as §1
[26] = test system: MDA-MB-435; assay: Growth inhibition of human MDA-MB-435 cells after 48 hrs by sulforhodamine B assay; settings: MDA-MB-435, 48 h; in short: as §1
[27] = test system: SK-MEL-2; assay: Growth inhibition of human SK-MEL-2 cells after 48 hrs by sulforhodamine B assay; settings: SK-MEL-2, 48 h; in short: as §2
[28] = test system: SK-MEL-28; assay: Growth inhibition of human SK-MEL-28 cells after 48 hrs by sulforhodamine B assay; settings: SK-MEL-28, 48 h; in short: as §2
[29] = test system: SK-MEL-5; assay: Growth inhibition of human SK-MEL-5 cells after 48 hrs by sulforhodamine B assay; settings: SK-MEL-5, 48 h; in short: as §2
[30] = Growth inhibition of human UACC62 cells after 48 hrs by sulforhodamine B assay; settings: UACC-62, 48 h
In short: (§3)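 Five-dose testing across the 60-line human tumour cell panel. GI50 is the drug concentration that gives a 50% reduction in net protein increase relative to control cells.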

[31] = Growth inhibition of human IGROV1 cells after 48 hrs by sulforhodamine B assay; settings: IGROV-1, 48 h; in short: as §1
[32] = Growth inhibition of human OVCAR3 cells after 48 hrs by sulforhodamine B assay; settings: OVCAR-3, 48 h; in short: as §2
[33] = Growth inhibition of human OVCAR4 cells after 48 hrs by sulforhodamine B assay; settings: OVCAR-4, 48 h; in short: as §2
[34] = Growth inhibition of human NCI-ADR-RES cells after 48 hrs by sulforhodamine B assay; in short: as §2
[35] = Growth inhibition of human SKOV3 cells after 48 hrs by sulforhodamine B assay; settings: SK-OV-3, 48 h; in short: as §2
[36] = test system: 786-0; assay: Growth inhibition of human 786-0 cells after 48 hrs by sulforhodamine B assay; settings: 786-0, 48 h; in short: as §1
[37] = test system: A498; assay: Growth inhibition of human A498 cells after 48 hrs by sulforhodamine B assay; settings: A498, 48 h; in short: as §1
[38] = test system: ACHN; assay: Growth inhibition of human ACHN cells after 48 hrs by sulforhodamine B assay; in short: as §1
[39] = Growth inhibition of human Caki1 cells after 48 hrs by sulforhodamine B assay; settings: CAKI-1, 48 h; in short: as §1
[40] = Growth inhibition of human UO31 cells after 48 hrs by sulforhodamine B assay; settings: UO-31, 48 h; in short: as §3
[41] = Growth inhibition of human PC3 cells after 48 hrs by sulforhodamine B assay; settings: PC-3, 48 h; in short: as §2
[42] = Growth inhibition of human DU145 cells after 48 hrs by sulforhodamine B assay; settings: DU-145, 48 h; in short: as §1
[43] = test system: MCF7; assay: Growth inhibition of human MCF7 cells after 48 hrs by sulforhodamine B assay; settings: MCF7, 48 h; in short: as §1
[44] = test system: MDA-MB-231; assay: Growth inhibition of human MDA-MB-231 cells after 48 hrs by sulforhodamine B assay; settings: MDA-MB-231, 48 h; in short: as §1
[45] = Growth inhibition of human Hs 578T cells after 48 hrs by sulforhodamine B assay; in short: as §1
[46] = test system: MDA-MB-468; assay: Growth inhibition of human MDA-MB-468 cells after 48 hrs by sulforhodamine B assay; settings: MDA-MB-468, 48 h; in short: as §1

COc1ccc(/C=C/c2cc(OC)c(OC)c(OC)c2)cc1
GI50 [1]: 2.89 µM | GI50 [2]: 3.14 µM | GI50 [3]: 3.22 µM | GI50 [4]: 6.42 µM | GI50 [5]: 3.93 µM | GI50 [6]: 3.7 µM | GI50 [7]: 3.14 µM | GI50 [8]: 7.23 µM | GI50 [9]: 3.37 µM | GI50 [10]: 3.7 µM | GI50 [11]: 2.07 µM | GI50 [12]: 3.59 µM | GI50 [13]: 3.23 µM | GI50 [14]: 2.82 µM | GI50 [15]: 2.32 µM | GI50 [16]: 3.63 µM | GI50 [17]: 2.07 µM | GI50 [18]: 7.59 µM | GI50 [19]: 2.18 µM | GI50 [20]: 2.18 µM | GI50 [21]: 4.85 µM | GI50 [22]: 1.88 µM | GI50 [23]: 3.07 µM | GI50 [24]: 4.89 µM | GI50 [25]: 2.81 µM | GI50 [26]: 1.04 µM | GI50 [27]: 3.95 µM | GI50 [28]: 3.86 µM | GI50 [29]: 2.5 µM | GI50 [30]: 2.37 µM | GI50 [31]: 5.29 µM | GI50 [32]: 3.45 µM | GI50 [33]: 4 µM | GI50 [34]: 3.01 µM | GI50 [35]: 3.34 µM | GI50 [36]: 5.42 µM | GI50 [37]: 0.74 µM | GI50 [38]: 4.51 µM | GI50 [39]: 3 µM | GI50 [40]: 3.69 µM | GI50 [41]: 3.22 µM | GI50 [42]: 4.23 µM | GI50 [43]: 1.66 µM | GI50 [44]: 3.74 µM | GI50 [45]: 3.09 µM | GI50 [46]: 2.22 µM
